Measurements from ChEMBL document CHEMBL1124437, “Analogues of cisplatin derived from diaminodideoxytetritols. Synthesis and activity against the ADJ/PC6 plasmacytoma in mice” (J Med Chem, 1989).

Legend:
[1] = Therapeutic index is the ratio of LD50 to ED90
Summary of the method: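 In female Balb-C mice bearing subcutaneous ADJ/PC6 tumor, dosed ip or po at 5, 25, 125 and 625 mg per kg (six animals per dose). Therapeutic index is the 50% lethal dose divided by the dose causing 90% tumor regression (LD50/ED90).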

[2] = system: Mus musculus; assay: Compound was screened for antitumor activity against ADJ/PC6 tumor subcutaneously implanted into female intraperitoneal compound administration; type: functional, organism-based
Summary of the method: (§1)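 ADJ/PC6 plasmacytoma implanted subcutaneously in female Balb-C mice, with compound given by intraperitoneal injection. Four dose levels were tested (5, 25, 125 and 625 mg per kg), six mice per dose. LD50 is the 50% lethal dose, ED90 is the dose giving 90% tumor regression, and therapeutic index = LD50/ED90.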

[3] = system: Mus musculus; assay: Antitumor activity against ADJ/PC6 tumor subcutaneously implanted into female intraperitoneal compound administration; type: functional, organism-based; summary of the method: as §1

Substance | TI [1] | further results
cis-dichloro(cis-5,6-diamino-1,3-dioxepane)platinum (II) [listing 1 of 2 here] | 4.1 | 
CISPLATIN [listing 1 of 2 here] | 8.1 | 
cis-dichloro(cis-5,6-diamino-1,3-dioxepane)platinum (II) [listing 2 of 2 here] |  | LD50 [2]: 41.5 mg/kg
CISPLATIN [listing 2 of 2 here] |  | LD50 [3]: 13 mg/kg
